# Screening data from PubChem.
# CAL PDZ FP-1: CAL PDZ (human) peptide binding inhibition; Q9HD26; 300,000 compounds, 0.92% hits; purified CAL PDZ, TMR-peptide fluorescence polarization, 1 h; inhibition, % at 24.9 µM;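 active means mean inhibition of at least 30% with at least half of replicates also reaching 30%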;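 further: 0% = DMSO neutral control and 100% = excess unlabeled competitor peptide PRC23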
# ARNT TACC3 PPI: disruptors of human ARNT/TACC3 interaction; AlphaScreen His-ARNT PAS-B/GST-TACC3 binding, luminescence; TACC3 fragment carries E629A point mutation; inhibition, % at 9.99 µM; 390,000 compounds, 0.66% hits;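 active means mean inhibition of replicates at least 50% and at least half of replicates each reaching 50%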;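 further: 0% = complete ARNT plus TACC3 wells and 100% = ARNT alone without TACC3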
# CAL PDZ FP-2: human CAL PDZ-peptide interaction inhibition | Q9HD26 | purified CAL PDZ, TMR-peptide fluorescence polarization, 1 h | inhibition, % at 20 µM | 330,000 compounds, 0.02% hits | AID 504414;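 active means highest replicate inhibition of at least 40%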;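 further: plate controls were DMSO neutral control wells for no effect and unlabeled competitor peptide control wells for full effect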
#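 Control set: unlabelled peptide and DMSO controls / Material: purified CerCALP PDZ construct / Timing: 1 h incubation at room temperature before polarization reading / Doses: 20 µM, one dose / Detection: fluorescence polarization (mP)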
# The depositor's hits bear a star; . = no result given; + = active, no number. Shown are actives, neighbours in structure and some others; about 1.2% of the full set was active somewhere.
SMILES,CAL PDZ FP-1,ARNT TACC3 PPI,CAL PDZ FP-2
O=C(O)c1ccc(N=Nc2c(O)ccc3ncccc23)cc1,1.9,61.9*,-1.3
CC(=O)Nc1ccc(S(=O)(=O)Nc2nc3ccccc3nc2Nc2ccc(C(=O)O)c(O)c2)cc1,-1.4,39.9*,1.3
O=C(c1cccs1)N1CCN(S(=O)(=O)c2cccs2)CC1,6.3,-2.1,-1.6
COc1cc(OC)c2c(-c3ccccc3)cc(=O)oc2c1C(CCN1CCN(c2ccccc2)CC1)c1ccc(N(C)C)cc1 (stereo not drawn),-0.9,0.9,-1.6
C/C(=N\NC(=O)c1cc(-c2ccncc2)nc2ccccc12)c1ccc(OC(F)F)cc1,69.6*,-1.7,0.0
O=C(NCc1ccc(-c2csnn2)cc1)C1CC1,.,-1.2,0.9
Cc1noc(C)c1NC(=O)N(C)C[C@H]1OCCCC[C@@H](C)Oc2ccc(NC(=O)c3ccncc3)cc2C(=O)N([C@@H](C)CO)C[C@H]1C,.,-11.8,.
COCCCNC(=S)N(CCCO)Cc1cc2cc3c(cc2[nH]c1=O)OCO3,-3.7,3.0,-0.6
Cn1c(=O)oc2cc(S(=O)(=O)N3CCC(C(=O)NCc4ccccc4Cl)CC3)ccc21,50.3*,5.0,6.7
CCCC(=O)NC(c1ccc(OC)cc1)c1ccc2cccnc2c1O (stereo not drawn),-3.1,19.6,-3.3
C#CCN1[C@@H]2CCN(C2)c2cc(Br)ccc2S1(=O)=O,50.9*,-22.1,-0.4
CC(=NNC(=S)N1CC2CCC(CC2)C1)c1ccncn1,-3.2,58.4*,-1.0
COCCNC(=O)C(=O)NCC1OCCN1S(=O)(=O)c1ccc(F)cc1 (stereo not drawn),34.2*,-7.1,-0.3
CCCC(=O)Nc1ccc2c(c1)C(=O)N(C)[C@@H]1CC[C@@H](CC(=O)Nc3ccccc3)O[C@H]1CO2,.,3.6,.
CC(C)Sc1nnc(CNC(=O)C23CC4CC(CC(C4)C2)C3)n1C1CCCCC1,47.2*,7.4,-1.1
CCn1c(C)nc2cc(C(=O)N/N=C/c3ccc(O)c(O)c3O)ccc21,-2.5,.,-0.3
C/C=C/c1ccc([C@H]2[C@H](CO)N(C(C)=O)[C@H]2CN(C)C(=O)CN(C)C)cc1,.,-3.9,.
COc1ccc(CC(=O)NCCC(C)C)cc1S(=O)(=O)N1CCOCC1,42.4*,-2.1,-1.6
COC(=O)C(Cc1ccccc1)NC(=O)CCC(=O)NC(C)CCc1ccccc1 (stereo not drawn),-2.1,-1.2,-0.4
O=C(C1CCOCC1)N1C[C@H]2[C@@H](c3ccccc31)[C@@H](CO)N2C(=O)Cc1ccccc1,.,-1.9,.
CCOC(=O)C1CCN(Cc2ccccc2C(F)(F)F)CC1,.,-30.9,-0.6
CCOc1ccc(C(C(=O)NCC2CCCO2)N(Cc2cccc(OC)c2)C(=O)c2snc(C(N)=O)c2N)cc1 (stereo not drawn),-2.2,-2.8,-2.4
COc1ccc(CNC(=O)C[C@H]2CC[C@@H](NC(=O)c3ccc4c(c3)OCO4)[C@H](CO)O2)cc1,.,-2.0,.
C[C@H]1CN([C@@H](C)CO)C(=O)c2cc(NC(=O)Nc3cccc4ccccc34)ccc2O[C@@H]1CN(C)C(=O)Nc1cccc2ccccc12,.,-13.9,.
COC(=O)C1=CN(Cc2ccc(OC)cc2)C=C(C(=O)OC)C1c1cc(OC)c(OC)c(OC)c1,9.3,+,0.3
SMILES,CAL PDZ FP-1,ARNT TACC3 PPI,CAL PDZ FP-2
COc1cc2[nH]c(=S)nc(NCc3ccccn3)c2cc1OC,1.1,18.8,-0.1
CO[C@@H]1CN(C)C(=O)c2ccc(NC(=O)C3CCC3)cc2OC[C@H](C)N(C)C[C@@H]1C,.,-13.8,.
CCN(CC)C(=O)CN1C(=O)/C(=C/c2ccccc2)SC1=S,43.7*,-3.2,0.6
CCOc1cccc2c1OC1(C)CC2NC(=O)N1c1cccc(C(=O)N2CCN(c3ccccn3)CC2)c1 (stereo not drawn),1.7,3.6,-1.4
O=C(Nc1ccc(C(F)(F)F)cc1)N[C@@H]1C=C[C@@H](CC(=O)N2CCCCC2)O[C@H]1CO,.,46.3*,.
COc1cc(S(=O)(=O)Nc2ccc(C(=O)NCC(=O)O)cc2)ccc1NC(C)=O,68.4*,-1.1,11.6
CCN1CCN(S(=O)(=O)c2ccc(Cl)c(C(=O)Oc3ccc(CC(=O)OC)cc3)c2)CC1,80.3*,0.1,-0.8
C/C=C/c1cnc2c(c1)C(=O)N([C@H](C)CO)C[C@@H](C)[C@H](CN(C)C(=O)c1cccc(F)c1)O2,.,1.4,.
O=C(Cc1ccccc1)N[C@H]1C=C[C@@H](CC(=O)N2CCCCC2)O[C@H]1CO,.,-21.9,.
CC(=O)Nc1ccc(-c2cc(NC(C)=O)n(-c3ccccc3)n2)cc1,75.4*,-1.2,-1.9
CN(C)c1ccc(O)c2c1CC1CC3C(N(C)C)C(=O)C(C(N)=O)=C(O)[C@@]3(O)C(=O)C1=C2O (stereo partly drawn),-4.1,39.8,0.7
O=C(N/N=C/c1cccc([N+](=O)[O-])c1)C1COc2ccccc2O1 (stereo not drawn),-4.4,4.7,-6.2
O=S(=O)(N[C@H]1CC[C@@H](CCn2cc(C3(O)CCCC3)nn2)O[C@H]1CO)c1ccc(Cl)cc1,.,-3.1,.
CCOC(=O)c1nnn(-c2nonc2N)c1CN1CCCCCC1,.,3.1,-0.6
C[C@H]1CN([C@@H](C)CO)C(=O)c2cccc(NC(=O)c3ccncc3)c2O[C@@H]1CN(C)Cc1ccc2c(c1)OCO2,.,-0.9,.
